Assay results published in ChEMBL document CHEMBL4393712, “Discovery of chalcone-modified estradiol analogs as antitumour agents that Inhibit tumour angiogenesis and epithelial to mesenchymal transition” (Eur J Med Chem, 2019).
The source made the active and inactive calls. The rule behind the calls is not given here.

Tests used:
[1] = tested on: MCF7; assay: Inhibition of epithelial-mesenchymal transition in human MCF7 cells assessed as increase in ZO-1 expression level at 2 to 10 uM after 48 hrs by Western blot analysis; assay type: functional, cell-based
Procedure, shortened: (§1)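 MCF-7 cells in RPMI 1640 with 10% FBS, 37 °C, 5% CO2, exposed to no drug, 2 or 10 µM for 48 h. RIPA lysates, BCA quantitation, 8% SDS-PAGE, PVDF transfer, primary antibodies overnight 4 °C, secondary 2 h RT, ECL and densitometry for ZO-1, E-cadherin, N-cadherin, vimentin. Mean ± SD of 3 independent tests.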

[2] = tested on: MCF7; assay: Antimigratory activity against human MCF7 cells at 2 to 10 uM measured after 48 hrs by wound healing assay; assay type: functional, cell-based
Procedure, shortened: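 Cells seeded in 6-well plates, monolayer scratched with pipette tip, washed twice, kept in medium with 2% FBS. Gaps imaged, then drug added (0, 2 or 10 µM for HUVEC and MCF-7); gaps re-imaged after 48 h and migration rate calculated. Three independent experiments; one-way ANOVA.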

[3] = tested on: HUVEC; assay: Effect on FAK expression in HUVEC at 2 to 10 uM after 48 hrs by Western blot analysis; assay type: functional, cell-based; conditions: Homo sapiens
Procedure, shortened: (§2)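 HUVECs grown in RPMI 1640 with 10% FBS, 37 °C, 5% CO2; treated with no drug, 2 or 10 µM for 48 h. Lysed in RIPA with protease/phosphatase inhibitors on ice 30 min, protein by BCA, 8% SDS-PAGE, PVDF transfer, milk block, primary antibody overnight 4 °C, secondary 2 h RT; ECL detection, densitometry. Probed VEGF-R, FAK, p-FAK, SHC.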

[4] = tested on: MCF7; assay: Cytotoxicity against human MCF7 cells assessed as reduction in cell viability measured after 48 to 72 hrs by MTT assay; assay type: cell-based
Procedure, shortened: (§3)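 Cells seeded at 3 × 10^3 per well in 96-well plates, incubated overnight, then given fresh medium with a range of drug concentrations for 48 h or 72 h. MTT added (final 500 µg/mL) for 4 h, formazan dissolved in DMSO, absorbance at 570 nm; IC50 derived. Mean ± SD of 3 independent tests.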

[5] = Toxicity in nude mouse xenografted with human MCF7 cells assessed as effect on lung morphological changes at 22.5 to 45 mg/kg/day, ip administered for 21 days by HE staining analysis; assay type: organism-based; conditions: in vivo, 504 h
[6] = tested on: MCF7; assay: Antitumour activity against human MCF7 cells xenografted in nude mouse assessed as decrease in tumour volume at 22.5 to 45 mg/kg/day, ip administered for 21 days; assay type: functional, organism-based
Procedure, shortened: (§4)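 Nude mice (male/female, 4–6 weeks) injected subcutaneously in right forelimb with 5 × 10^7 MCF-7 cells in 200 µL saline; at mean tumour 100 mm3 randomized (n = 5/group): saline 0.2 mL/day, 22.5 or 45 mg/kg/day ip for 21 days. Body weight and tumour volume (length × width²/2) every other day; tumours weighed at day 21.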

[7] = tested on: MGC-803; assay: Cytotoxicity against human MGC803 cells assessed as reduction in cell viability measured after 48 to 72 hrs by MTT assay; assay type: cell-based; procedure, shortened: as §3
[8] = tested on: GES1; assay: Cytotoxicity against human GES-1 cells assessed as reduction in cell viability measured after 48 to 72 hrs by MTT assay; assay type: cell-based; procedure, shortened: as §3
[9] = tested on: Chorioallantoic membrane; assay: Antiangiogenic activity in chicken chorioallantoic membrane assessed as reduction in neovascularization at 50 ug/ml measured after 72 hrs by CAM assay; assay type: functional; conditions: Gallus gallus
Procedure, shortened: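 Fertilized chicken eggs incubated 6 days at 37 °C; shell windowed and CAM treated (compounds and controls at […] as printed; saline vehicle control). Eggs re-incubated humidified; membranes fixed and harvested after 72 h. Angiogenesis scored by counting blood vessels and imaging neovascular zones; ten eggs per group.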

[10] = molecular target: Focal adhesion kinase 1 (Homo sapiens) (UniProt Q05397); assay: Reduction in FAK phosphorylation in HUVEC at 2 to 10 uM after 48 hrs by Western blot analysis; assay type: cell-based; procedure, shortened: as §2
[11] = tested on: HUVEC; assay: Antimigratory activity against HUVEC at 2 to 10 uM measured after 24 hrs by transwell assay; assay type: functional, cell-based; conditions: Homo sapiens
Procedure, shortened: (§5)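 Cells seeded on upper side of polycarbonate transwell filters in serum-free medium, drug at 0, 2 or 10 µM; complete serum-containing medium in lower chamber as chemoattractant. After 24 h migrated cells fixed in 4% paraformaldehyde 20 min, crystal violet stained 20 min, imaged and counted. Three independent experiments.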

[12] = Solubility of the compound in water; assay type: physicochemical; conditions: buffer
[13] = tested on: HUVEC; assay: Reduction in VEGFR expression in HUVEC at 2 to 10 uM after 48 hrs by Western blot analysis; assay type: functional, cell-based; conditions: Homo sapiens; procedure, shortened: as §2
[14] = Hepatotoxicity in nude mouse xenografted with human MCF7 cells assessed as slight increase in serum alkaline phosphatase level at 22.5 to 45 mg/kg/day, ip administered for 21 days by biochemical automatic analyzer; assay type: toxicity, organism-based; conditions: in vivo, 504 h
[15] = tested on: MCF7; assay: Inhibition of epithelial-mesenchymal transition in human MCF7 cells assessed as increase in E-cadherin expression level at 2 to 10 uM after 48 hrs by Western blot analysis; assay type: functional, cell-based; procedure, shortened: as §1
[16] = tested on: SMMC-7721; assay: Antitumour activity against human SMMC7721 cells assessed as cell growth inhibition measured after 72 hrs by SRB assay; assay type: functional, cell-based; conditions: SMMC-7721, 72 h
Procedure, shortened: (§6)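 Exponentially growing cells trypsinized, seeded at 5 × 10^4 cells/mL in 96-well plates, cultured overnight, then exposed to compounds for 72 h. Cells fixed with 10% TCA 1 h, stained with SRB 15 min, dye dissolved in Tris-HCl, absorbance read; 50% growth-inhibitory concentration calculated.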

[17] = tested on: PC-3; assay: Cytotoxicity against human PC3 cells assessed as reduction in cell viability measured after 48 to 72 hrs by MTT assay; assay type: cell-based; procedure, shortened: as §3
[18] = tested on: B16; assay: Antitumour activity against mouse B16 cells assessed as cell growth inhibition measured after 72 hrs by SRB assay; assay type: functional, cell-based; conditions: B16, 72 h; procedure, shortened: as §6
[19] = tested on: SK-N-SH; assay: Antitumour activity against human SK-N-SH cells assessed as cell growth inhibition measured after 72 hrs by SRB assay; assay type: functional, cell-based; procedure, shortened: as §6
[20] = tested on: MDA-MB-231; assay: Cytotoxicity against human MDA-MB-231 cells assessed as reduction in cell viability measured after 48 to 72 hrs by MTT assay; assay type: cell-based; procedure, shortened: as §3
[21] = Hepatotoxicity in nude mouse xenografted with human MCF7 cells assessed as slight increase in serum aspartate transaminase level at 22.5 to 45 mg/kg/day, ip administered for 21 days by automatic biochemical analyzer; assay type: toxicity, organism-based; conditions: in vivo, 504 h
[22] = tested on: MGC-803; assay: Antitumour activity against human MGC803 cells assessed as cell growth inhibition measured after 72 hrs by SRB assay; assay type: functional, cell-based; conditions: MGC-803, 72 h; procedure, shortened: as §6
[23] = tested on: HET-1A; assay: Cytotoxicity against human HET-1A cells assessed as reduction in cell viability measured after 48 to 72 hrs by MTT assay; assay type: cell-based; procedure, shortened: as §3
[24] = tested on: MCF7; assay: Antimigratory activity against human MCF7 cells at 2 to 10 uM measured after 24 hrs by transwell assay; assay type: functional, cell-based; procedure, shortened: as §5
[25] = Toxicity in nude mouse xenografted with human MCF7 cells assessed as effect on heart morphological changes at 22.5 to 45 mg/kg/day, ip administered for 21 days by HE staining analysis; assay type: organism-based; conditions: in vivo, 504 h
[26] = Toxicity in nude mouse xenografted with human MCF7 cells assessed as increase in body weight at 22.5 to 45 mg/kg/day, ip administered for 21 days; assay type: organism-based; conditions: in vivo, 504 h; procedure, shortened: as §4
[27] = tested on: MCF7; assay: Antitumour activity against human MCF7 cells xenografted in nude mouse assessed as decrease in tumour weight at 22.5 to 45 mg/kg/day, ip administered for 21 days; assay type: functional, organism-based; procedure, shortened: as §4

Focal adhesion kinase 1 (Homo sapiens), sequence (Q05397 2-1052 limits assumed): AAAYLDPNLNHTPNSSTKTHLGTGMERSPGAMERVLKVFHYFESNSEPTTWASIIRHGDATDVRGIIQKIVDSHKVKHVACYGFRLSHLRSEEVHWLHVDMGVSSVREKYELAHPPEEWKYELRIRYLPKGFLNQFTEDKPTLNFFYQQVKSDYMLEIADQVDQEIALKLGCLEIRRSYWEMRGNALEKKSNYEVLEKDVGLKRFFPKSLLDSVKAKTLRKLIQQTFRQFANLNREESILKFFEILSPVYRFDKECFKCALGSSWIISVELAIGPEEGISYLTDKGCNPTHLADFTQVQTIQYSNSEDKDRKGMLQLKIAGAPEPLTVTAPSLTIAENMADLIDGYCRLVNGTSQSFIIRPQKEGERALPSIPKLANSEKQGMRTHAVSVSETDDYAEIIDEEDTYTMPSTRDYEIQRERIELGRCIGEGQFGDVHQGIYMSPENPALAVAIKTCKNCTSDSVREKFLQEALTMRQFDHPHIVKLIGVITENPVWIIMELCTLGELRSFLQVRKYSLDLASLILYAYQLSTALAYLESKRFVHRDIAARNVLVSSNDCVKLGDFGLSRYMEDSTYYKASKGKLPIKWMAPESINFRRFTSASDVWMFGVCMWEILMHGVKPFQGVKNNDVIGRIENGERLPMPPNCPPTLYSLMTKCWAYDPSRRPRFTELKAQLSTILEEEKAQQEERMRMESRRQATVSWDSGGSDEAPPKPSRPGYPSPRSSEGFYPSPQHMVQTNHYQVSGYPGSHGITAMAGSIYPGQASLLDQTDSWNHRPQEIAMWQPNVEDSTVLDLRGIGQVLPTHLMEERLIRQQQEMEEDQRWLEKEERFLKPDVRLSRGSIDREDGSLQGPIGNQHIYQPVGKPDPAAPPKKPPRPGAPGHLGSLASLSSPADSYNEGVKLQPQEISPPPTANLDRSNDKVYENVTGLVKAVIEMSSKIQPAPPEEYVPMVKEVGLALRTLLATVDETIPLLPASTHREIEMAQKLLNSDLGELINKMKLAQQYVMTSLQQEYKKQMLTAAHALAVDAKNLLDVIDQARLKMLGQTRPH

inhibition [10]: Active
solubility [12]: Soluble
IC50 [16]: 4.3 µM
IC50 [18]: 17.9 µM
IC50 [19]: 24.7 µM
IC50 [22]: 14.9 µM
Structure (SMILES): COc1cc2c(cc1O)CC[C@@H]1[C@@H]2CC[C@]2(C)C(=O)/C(=C/c3ccc(Cl)cc3)C[C@@H]12
inhibition [1]: Active
Activity [2]: Active
Activity [3]: inactive
IC50 [4]: 77 µM
Activity [5]: Non-Toxic
inhibition [6]: Active
Activity [7]: Toxic
Activity [8]: Toxic
inhibition [9]: Active
Activity [11]: Active
inhibition [13]: Active
Activity [14]: Toxic
inhibition [15]: Active
Activity [17]: Toxic
IC50 [20]: 78.6 µM
Activity [21]: Toxic
IC50 [23]: > 100 µM
Activity [24]: Active
Activity [25]: Non-Toxic
Activity [26]: Non-Toxic
inhibition [27]: Active
